Key:
Type in all cases: functional, cell-based
[1] = tested on: MCF7; assay: Antiproliferative activity against human MCF7 cells after 3 days by MTT assay; conditions: MCF7, 72 h
Procedure, shortened: (§1)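 Stock cells grown to confluence in DMEM with 10% inactivated FBS, penicillin, streptomycin and amphotericin B at 37 °C, 5% CO₂, then detached with trypsin-EDTA-glucose. About 10,000 cells per well were seeded; after 24 h, drug was added at five dose levels for 72 h. MTT was added for 3 h, formazan dissolved in propanol and read at 540 nm. IC50 was taken from dose-response curves, triplicate, mean ± SEM.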

[2] = tested on: HeLa; assay: Antiproliferative activity against human HeLa cells after 3 days by MTT assay; conditions: 72 h; procedure, shortened: as §1
[3] = tested on: A549; assay: Antiproliferative activity against human A549 cells after 3 days by MTT assay; conditions: A549, 72 h; procedure, shortened: as §1

SMILES | IC50 [1] | IC50 [2] | IC50 [3]
O=C(Cn1c2ccccc2c(=O)c2ccccc21)Nc1ccc(C(=O)O)cc1 | 7.12 µM | 10.7 µM | 8.8 µM
O=C(Cn1c2ccccc2c(=O)c2ccccc21)Nc1ccccc1[N+](=O)[O-] | 12.6 µM | 13.2 µM | 11.8 µM
O=C(Cn1c2ccccc2c(=O)c2ccccc21)Nc1ccc(O)cc1 | 15.6 µM | 22 µM | 17.4 µM
Cc1ccc(NC(=O)Cn2c3ccccc3c(=O)c3ccccc32)cc1 | 20.1 µM | 21.9 µM | 20.2 µM
O=C(Cn1c2ccccc2c(=O)c2ccccc21)Nc1ccc(Br)cc1 | 33 µM | 32.2 µM | 35.1 µM
O=C(Cn1c2ccccc2c(=O)c2ccccc21)Nc1cccc(C(F)(F)F)c1 | 35.1 µM | 34.9 µM | 38.2 µM
O=C(Cn1c2ccccc2c(=O)c2ccccc21)Nc1ccc(Cl)cc1 | 31.2 µM | 32.3 µM | 34.9 µM
O=C(Cn1c2ccccc2c(=O)c2ccccc21)Nc1ccc(C(F)(F)F)cc1 | 26.4 µM | 23.2 µM | 20.5 µM
O=C(Cn1c2ccccc2c(=O)c2ccccc21)Nc1ccc(F)cc1 | 27.5 µM | 26.6 µM | 24.5 µM
O=C(Cn1c2ccccc2c(=O)c2ccccc21)Nc1cccc(Cl)c1 | 30.1 µM | 29.1 µM | 33.3 µM
O=C(Cn1c2ccccc2c(=O)c2ccccc21)Nc1ccccc1 | 39.7 µM | 43.8 µM | 41.4 µM
O=C(Cn1c2ccccc2c(=O)c2ccccc21)Nc1ccccc1C(=O)O | 6.07 µM | 8.8 µM | 7.39 µM
COc1ccc(NC(=O)Cn2c3ccccc3c(=O)c3ccccc32)cc1 | 15 µM | 19.6 µM | 16.7 µM
O=C(Cn1c2ccccc2c(=O)c2ccccc21)Nc1ccccc1F | 29.2 µM | 25.4 µM | 23.3 µM
O=C(Cn1c2ccccc2c(=O)c2ccccc21)Nc1ccc([N+](=O)[O-])cc1 | 14 µM | 17.2 µM | 19.7 µM

Source: ChEMBL document CHEMBL3259535, “Synthesis, cytotoxic study and docking based multidrug resistance modulator potential analysis of 2-(9-oxoacridin-10(9H)-yl)-N-phenyl acetamides” (Eur J Med Chem, 2014)
